In ChEMBL document CHEMBL2010768, “Optimization of Potent Inhibitors of P. falciparum Dihydroorotate Dehydrogenase for the Treatment of Malaria” (ACS Med Chem Lett, 2011):
pIC50: −log10 of the molar value. Each block holds one compound with its values, some of them ahead of it. Active and inactive are the calls of the source. The calls are words filed in the database; no cut-off is given here.

How the values were obtained:
Plasmodium berghei [1] = experiment: Antimalarial activity against Plasmodium berghei ANKA infected in orally dosed mouse model compound administered at 9 hrs post-infection on first day followed by bid for subsequent 3 days; format: functional; conditions: po
Summary of the method: (§1)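 Oral dosing in mouse malaria models. Efficacy is expressed as ED50, ED90 and ED99 in mg/kg/day.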

[2] = Volume of distribution at steady state in rat at 1 mg/kg, iv by LC-MS/MS analysis; format: ADME, organism-based; set-up: dose 1 mg/kg, route intravenous; conditions: in vivo, read-out: Vdss
[3] = Half life in rat at 1 mg/kg, iv by LC-MS/MS analysis; format: ADME, organism-based; set-up: dose 1 mg/kg, route intravenous; conditions: in vivo
Salmonella typhimurium [4] = experiment: Mutagenic activity in S9-induced Salmonella typhimurium TA98 up to 100 uM by Ames test; format: toxicity, organism-based; conditions: salmonella enterica subsp. enterica serovar typhimurium
[5] = Plasma protein binding in dog by LC-MS/MS analysis; format: ADME, cell-free, Canis lupus familiaris; conditions: read-out: PPB (converted)
[6] = AUC (0 to infinity) in rat at 3 mg/kg, po by LC-MS/MS analysis; format: ADME, organism-based; set-up: time infinity, dose 3 mg/kg, route oral; conditions: plasma
[7] = Clearance in mouse liver microsomes by LC-MS/MS analysis; format: ADME, Microsome
Summary of the method: (§2)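 Liver microsome incubation. Predicted clearance is derived from a well-stirred model corrected for microsomal and protein binding.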

[8] = Volume of distribution at steady state in dog at 1 mg/kg, iv by LC-MS/MS analysis; format: ADME, organism-based, Canis lupus familiaris; set-up: dose 1 mg/kg, route intravenous; conditions: in vivo, read-out: Vdss
Canis familiaris [9] = experiment: AUC (0 to infinity) in dog at 1 mg/kg, iv by LC-MS/MS analysis; format: ADME, organism-based, Canis lupus familiaris, Plasma; set-up: dose 1 mg/kg, route intravenous, time infinity; conditions: in vivo
[10] = Clearance in human liver microsomes by LC-MS/MS analysis; format: ADME, Microsome; summary of the method: as §2
Cytochrome P450 2D6 = Cytochrome P450 2D6 (Homo sapiens, UniProt P10635); experiment: Inhibition of human CYP2D6 using bufuralol as substrate after 10 mins by LC-MS/MS analysis; format: ADME
Cytochrome P450 2D6, sequence (P10635 whole entry): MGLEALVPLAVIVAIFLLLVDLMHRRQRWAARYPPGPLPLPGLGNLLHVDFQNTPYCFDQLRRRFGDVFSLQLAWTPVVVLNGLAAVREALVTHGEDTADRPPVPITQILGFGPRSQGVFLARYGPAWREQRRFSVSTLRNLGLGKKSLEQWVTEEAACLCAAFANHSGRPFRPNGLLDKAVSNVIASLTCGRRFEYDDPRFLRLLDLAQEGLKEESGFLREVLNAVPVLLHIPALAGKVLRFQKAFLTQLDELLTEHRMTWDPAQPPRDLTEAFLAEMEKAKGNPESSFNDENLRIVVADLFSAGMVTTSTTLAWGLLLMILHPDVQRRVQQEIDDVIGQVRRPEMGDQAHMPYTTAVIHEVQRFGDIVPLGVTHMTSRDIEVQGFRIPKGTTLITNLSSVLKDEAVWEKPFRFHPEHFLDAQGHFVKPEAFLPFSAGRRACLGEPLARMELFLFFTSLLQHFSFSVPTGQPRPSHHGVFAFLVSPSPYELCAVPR

[11] = AUC (0 to infinity) in rat at 1 mg/kg, iv by LC-MS/MS analysis; format: ADME, organism-based; set-up: time infinity, dose 1 mg/kg, route intravenous; conditions: plasma
Cytochrome P450 1A2 = biological target: T1, Cytochrome P450 1A2 (Homo sapiens, UniProt P05177); experiment: Inhibition of human CYP1A2 using phenacetin as substrate after 10 mins by LC-MS/MS analysis; format: ADME
T1 sequence (P05177 whole entry): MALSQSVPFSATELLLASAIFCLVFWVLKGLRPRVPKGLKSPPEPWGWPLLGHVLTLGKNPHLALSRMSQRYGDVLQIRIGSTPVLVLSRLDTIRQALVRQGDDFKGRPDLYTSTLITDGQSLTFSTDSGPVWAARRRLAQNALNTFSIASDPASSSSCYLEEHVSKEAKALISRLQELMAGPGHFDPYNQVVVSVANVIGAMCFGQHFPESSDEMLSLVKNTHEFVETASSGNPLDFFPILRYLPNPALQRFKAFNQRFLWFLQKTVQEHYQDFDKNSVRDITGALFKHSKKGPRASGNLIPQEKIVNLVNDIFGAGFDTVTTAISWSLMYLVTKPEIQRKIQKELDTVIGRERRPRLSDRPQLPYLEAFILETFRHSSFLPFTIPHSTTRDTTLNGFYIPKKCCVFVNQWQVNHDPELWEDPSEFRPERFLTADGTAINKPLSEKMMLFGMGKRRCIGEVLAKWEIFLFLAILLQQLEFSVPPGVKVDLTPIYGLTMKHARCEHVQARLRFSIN

Cytochrome P450 2C19 = Cytochrome P450 2C19 (Homo sapiens, UniProt P33261); experiment: Inhibition of human CYP2C19 using S-mephenytoin as substrate after 45 mins by LC-MS/MS analysis; format: ADME
Cytochrome P450 2C19, sequence (P33261 whole entry): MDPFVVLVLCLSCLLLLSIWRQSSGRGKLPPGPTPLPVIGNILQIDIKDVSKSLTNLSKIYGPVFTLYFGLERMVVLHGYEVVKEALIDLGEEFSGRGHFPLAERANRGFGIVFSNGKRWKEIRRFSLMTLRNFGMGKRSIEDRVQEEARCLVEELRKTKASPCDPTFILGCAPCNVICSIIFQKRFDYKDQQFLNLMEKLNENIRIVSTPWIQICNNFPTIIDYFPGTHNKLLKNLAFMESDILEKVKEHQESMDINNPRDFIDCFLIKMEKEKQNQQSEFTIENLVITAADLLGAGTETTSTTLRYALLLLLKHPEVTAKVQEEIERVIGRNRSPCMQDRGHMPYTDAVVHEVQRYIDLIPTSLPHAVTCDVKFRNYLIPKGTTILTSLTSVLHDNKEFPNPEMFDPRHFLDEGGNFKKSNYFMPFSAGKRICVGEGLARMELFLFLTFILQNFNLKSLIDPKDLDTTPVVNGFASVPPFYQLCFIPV

[12] = biological target: T2, Dihydroorotate dehydrogenase (Plasmodium falciparum, UniProt Q54A96); experiment: Inhibition of Plasmodium falciparum DHODH after 20 mins by 2,6-dichloroindophenol-reduction based assay
T2 sequence (Q54A96 whole entry): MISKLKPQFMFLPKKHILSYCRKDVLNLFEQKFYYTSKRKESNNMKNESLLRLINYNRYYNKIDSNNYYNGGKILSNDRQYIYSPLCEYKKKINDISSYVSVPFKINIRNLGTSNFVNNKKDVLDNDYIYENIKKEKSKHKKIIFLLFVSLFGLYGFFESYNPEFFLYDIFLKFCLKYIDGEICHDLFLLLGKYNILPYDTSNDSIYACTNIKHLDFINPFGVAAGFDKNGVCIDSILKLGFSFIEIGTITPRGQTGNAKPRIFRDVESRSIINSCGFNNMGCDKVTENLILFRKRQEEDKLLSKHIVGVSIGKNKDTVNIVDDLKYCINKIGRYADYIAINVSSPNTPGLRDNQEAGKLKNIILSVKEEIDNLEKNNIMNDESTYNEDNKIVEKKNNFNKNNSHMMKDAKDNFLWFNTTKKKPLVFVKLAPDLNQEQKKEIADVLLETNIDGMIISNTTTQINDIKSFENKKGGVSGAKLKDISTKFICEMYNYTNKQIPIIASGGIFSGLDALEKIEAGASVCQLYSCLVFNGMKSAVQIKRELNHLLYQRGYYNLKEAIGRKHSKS

[13] = Cmax in rat at 50 to 600 mg/kg, po qd for 7 days measured after 7 days washout period; format: ADME, organism-based; set-up: dose 50-600 mg/kg, route oral; conditions: in vivo
Summary of the method: (§3)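 Rats dosed orally once daily for 7 days at 0 (control), 50, 150, 450 and 600 mg/kg, then a 7-day washout. NOAEL determined, with Cmax and AUC reported at that exposure.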

[14] = AUC in rat at 50 to 600 mg/kg, po qd for 7 days measured after 7 days washout period; format: ADME, organism-based; set-up: dose 50-600 mg/kg, route oral; conditions: plasma; summary of the method: as §3
Plasmodium berghei [15] = experiment: Inhibition of Plasmodium berghei DHODH after 20 mins by 2,6-dichloroindophenol-reduction based assay
Salmonella typhimurium [16] = experiment: Mutagenic activity in S9-induced Salmonella typhimurium 100 up to 100 uM by Ames test; format: toxicity, organism-based; conditions: salmonella enterica subsp. enterica serovar typhimurium
[17] = Clearance in dog at 1 mg/kg, iv by LC-MS/MS analysis; format: ADME, organism-based, Canis lupus familiaris; set-up: dose 1 mg/kg, route intravenous; conditions: in vivo
Cytochrome P450 2C9 = Cytochrome P450 2C9 (Homo sapiens, UniProt P11712); experiment: Inhibition of human CYP2C9 using diclofenac as substrate after 10 mins by LC-MS/MS analysis; format: ADME
Cytochrome P450 2C9, sequence (P11712 whole entry): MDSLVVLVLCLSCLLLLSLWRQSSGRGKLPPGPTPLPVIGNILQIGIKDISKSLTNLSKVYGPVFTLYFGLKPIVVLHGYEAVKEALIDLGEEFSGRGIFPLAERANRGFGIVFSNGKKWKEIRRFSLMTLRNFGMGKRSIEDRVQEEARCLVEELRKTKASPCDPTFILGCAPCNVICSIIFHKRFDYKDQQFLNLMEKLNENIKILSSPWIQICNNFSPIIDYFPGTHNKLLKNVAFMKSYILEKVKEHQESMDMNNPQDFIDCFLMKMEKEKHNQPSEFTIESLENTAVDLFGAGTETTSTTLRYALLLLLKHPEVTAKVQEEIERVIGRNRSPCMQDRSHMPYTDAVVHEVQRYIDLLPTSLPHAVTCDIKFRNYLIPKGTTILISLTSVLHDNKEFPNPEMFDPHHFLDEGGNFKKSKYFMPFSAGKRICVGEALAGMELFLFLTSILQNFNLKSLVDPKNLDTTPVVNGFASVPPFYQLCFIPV

Salmonella typhimurium [18] = experiment: Mutagenic activity in Salmonella typhimurium TA98 up to 100 uM by Ames test; format: toxicity, organism-based; conditions: salmonella enterica subsp. enterica serovar typhimurium
Salmonella typhimurium [19] = experiment: Mutagenic activity in S9-induced Salmonella typhimurium 1535 up to 100 uM by Ames test; format: toxicity, organism-based; conditions: salmonella enterica subsp. enterica serovar typhimurium
[20] = Cmax in rat at 3 mg/kg, po by LC-MS/MS analysis; format: ADME, organism-based; set-up: dose 3 mg/kg, route oral; conditions: in vivo
Plasmodium falciparum [21] = experiment: Antiplasmodial activity against Plasmodium falciparum Dd2 infected in […] after 72 hrs by SYBR green assay; format: functional, organism-based; conditions: Dd2, 72 h
[22] = Cmax in dog at 3 mg/kg, po by LC-MS/MS analysis; format: ADME, organism-based, Canis lupus familiaris; set-up: dose 3 mg/kg, route oral; conditions: in vivo
[23] = Half life in dog at 1 mg/kg, iv by LC-MS/MS analysis; format: ADME, organism-based, Canis lupus familiaris; set-up: dose 1 mg/kg, route intravenous; conditions: in vivo
[24] = Plasma protein binding in rat by LC-MS/MS analysis; format: ADME, cell-free; conditions: read-out: PPB (converted)
[25] = Oral bioavailability in rat at 3 mg/kg by LC-MS/MS analysis; format: ADME, organism-based; conditions: in vivo
Canis familiaris [26] = experiment: AUC (0 to infinity) in dog at 3 mg/kg, po by LC-MS/MS analysis; format: ADME, organism-based, Canis lupus familiaris, Plasma; set-up: time infinity, dose 3 mg/kg, route oral; conditions: in vivo
Canis familiaris [27] = experiment: Oral bioavailability in dog at 3 mg/kg by LC-MS/MS analysis; format: ADME, organism-based, Canis lupus familiaris; conditions: in vivo
Plasmodium falciparum [28] = experiment: Antimalarial activity against Plasmodium falciparum 3D70087/N9 infected in po dosed NOD-scid IL-2Rgamma-null mouse model compound administered bid for 4 to 7 days by FACS analysis; format: functional; conditions: 3D7 0087/N9, 4TO7, po; summary of the method: as §1
Salmonella typhimurium [29] = experiment: Mutagenic activity in Salmonella typhimurium 1535 up to 100 uM by Ames test; format: toxicity, organism-based; conditions: salmonella enterica subsp. enterica serovar typhimurium
[30] = Toxicity in po dosed rat administered qd for 7 days measured after 7 days washout period; format: organism-based; conditions: in vivo; summary of the method: as §3
Plasmodium vivax = experiment: Inhibition of Plasmodium vivax DHODH after 20 mins by 2,6-dichloroindophenol-reduction based assay
[31] = Permeability of the compound by parallel artificial membrane permeation assay; format: ADME; conditions: PAMPA; read-out: permeability
Plasmodium falciparum [32] = experiment: Antiplasmodial activity against Plasmodium falciparum 3D7 infected in […] after 72 hrs by SYBR green assay; format: functional, organism-based; conditions: 3D7, 72 h
Cytochrome P450 3A4 = Cytochrome P450 3A4 (Homo sapiens, UniProt P08684); experiment: Inhibition of human CYP3A4 using midazolam as substrate after 5 mins by LC-MS/MS analysis; format: ADME
Cytochrome P450 3A4, sequence (P08684 whole entry): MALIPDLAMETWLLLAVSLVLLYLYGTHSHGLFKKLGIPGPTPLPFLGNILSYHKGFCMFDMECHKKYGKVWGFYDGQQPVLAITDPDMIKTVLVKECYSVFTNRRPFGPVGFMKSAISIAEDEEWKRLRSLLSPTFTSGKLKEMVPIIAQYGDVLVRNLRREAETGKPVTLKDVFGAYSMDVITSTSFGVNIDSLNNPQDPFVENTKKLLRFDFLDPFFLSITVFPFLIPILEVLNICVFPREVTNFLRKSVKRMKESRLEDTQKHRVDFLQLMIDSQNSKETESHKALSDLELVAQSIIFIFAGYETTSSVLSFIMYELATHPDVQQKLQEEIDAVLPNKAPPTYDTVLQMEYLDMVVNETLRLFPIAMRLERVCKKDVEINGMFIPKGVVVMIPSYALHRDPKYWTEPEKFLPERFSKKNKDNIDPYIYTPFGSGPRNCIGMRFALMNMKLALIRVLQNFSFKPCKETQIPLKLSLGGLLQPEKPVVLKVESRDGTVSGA

[33] = Unbound fraction in human plasma; format: ADME, cell-free
[34] = Plasma protein binding in mouse by LC-MS/MS analysis; format: ADME, cell-free; conditions: read-out: PPB (converted)
[35] = Plasma protein binding in human by LC-MS/MS analysis; format: ADME, cell-free; conditions: read-out: PPB (converted)
[36] = Clearance in rat at 1 mg/kg, iv by LC-MS/MS analysis; format: ADME, organism-based; set-up: dose 1 mg/kg, route intravenous; conditions: in vivo
Salmonella typhimurium [37] = experiment: Mutagenic activity in Salmonella typhimurium 100 up to 100 uM by Ames test; format: toxicity, organism-based; conditions: salmonella enterica subsp. enterica serovar typhimurium
[38] = biological target: Voltage-gated inwardly rectifying potassium channel KCNH2 (Homo sapiens, UniProt Q12809); experiment: Inhibition of human ERG expressed in CHOK1 cells by whole cell voltage clamp assay; format: cell-based, CHO-K1; conditions: human, cho-k1
Voltage-gated inwardly rectifying potassium channel KCNH2, sequence (Q12809 whole entry): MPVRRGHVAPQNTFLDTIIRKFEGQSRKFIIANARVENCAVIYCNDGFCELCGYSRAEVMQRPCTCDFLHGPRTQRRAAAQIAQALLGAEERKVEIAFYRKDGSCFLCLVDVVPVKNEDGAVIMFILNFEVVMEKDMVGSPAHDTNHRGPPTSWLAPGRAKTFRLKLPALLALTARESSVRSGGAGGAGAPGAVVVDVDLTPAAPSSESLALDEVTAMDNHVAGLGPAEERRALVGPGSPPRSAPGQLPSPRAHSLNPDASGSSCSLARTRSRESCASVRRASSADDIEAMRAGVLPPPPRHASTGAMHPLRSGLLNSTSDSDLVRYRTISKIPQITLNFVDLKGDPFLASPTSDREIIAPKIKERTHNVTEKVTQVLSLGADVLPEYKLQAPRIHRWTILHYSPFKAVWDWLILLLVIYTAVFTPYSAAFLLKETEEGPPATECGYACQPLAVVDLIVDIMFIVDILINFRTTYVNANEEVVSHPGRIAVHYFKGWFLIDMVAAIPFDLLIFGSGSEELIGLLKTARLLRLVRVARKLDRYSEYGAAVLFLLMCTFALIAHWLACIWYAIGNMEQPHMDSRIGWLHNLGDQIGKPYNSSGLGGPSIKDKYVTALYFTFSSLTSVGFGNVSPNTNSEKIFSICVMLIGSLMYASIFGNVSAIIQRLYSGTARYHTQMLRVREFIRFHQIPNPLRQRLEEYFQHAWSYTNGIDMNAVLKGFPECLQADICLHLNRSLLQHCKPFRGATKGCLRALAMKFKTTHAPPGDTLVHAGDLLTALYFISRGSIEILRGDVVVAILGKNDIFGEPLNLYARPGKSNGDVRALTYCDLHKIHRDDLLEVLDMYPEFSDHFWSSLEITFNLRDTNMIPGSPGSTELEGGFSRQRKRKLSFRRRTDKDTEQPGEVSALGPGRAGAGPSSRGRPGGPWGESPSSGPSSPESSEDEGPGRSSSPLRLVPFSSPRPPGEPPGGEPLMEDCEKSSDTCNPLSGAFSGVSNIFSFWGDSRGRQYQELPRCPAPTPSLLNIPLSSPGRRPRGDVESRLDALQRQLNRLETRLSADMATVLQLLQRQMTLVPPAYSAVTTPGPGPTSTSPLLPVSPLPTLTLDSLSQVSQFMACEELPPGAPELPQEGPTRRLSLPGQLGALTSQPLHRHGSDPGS

Vd [2]: 0.995 L/kg
half-life [3]: 51 min
fraction unbound [5]: 0.312
AUC(0-inf) [6]: 1040 ng·h/mL
CLhep predicted [7]: 26 mL/min/kg
Vd [8]: 0.279 L/kg
AUC (Canis familiaris [9]): 1500 ng·h/mL
CLhep predicted [10]: < 4 mL/min/kg
pIC50 (Cytochrome P450 2D6): < 5.00
AUC(0-inf) [11]: 703 ng·h/mL
pIC50 (Cytochrome P450 1A2): < 5.00
pIC50 (Cytochrome P450 2C19): < 5.00
pIC50 [12]: 7.40
Cmax [13]: 29000 ng/mL
AUC at 168 h [14]: 328000 ng·h/mL
inhibition (Plasmodium berghei [15]): Active
clearance [17]: 6.7 mL/min/kg
pIC50 (Cytochrome P450 2C9): < 5.00
Cmax [20]: 618 ng/mL
pIC50 (Plasmodium falciparum [21]): 8.00
Cmax [22]: 1110 ng/mL
half-life [23]: 31.2 min
fraction unbound [24]: 0.22
bioavailability [25]: 49%
AUC (Canis familiaris [26]): 359 ng·h/mL
F (Canis familiaris [27]): 19%
inhibition (Plasmodium vivax): Active
Papp [31]: 49 ×10⁻⁶ cm/s
pIC50 (Plasmodium falciparum [32]): 8.15
pIC50 (Cytochrome P450 3A4): < 5.00
fraction unbound [33]: 0.11
fraction unbound [34]: 0.182
fraction unbound [35]: 0.112
clearance [36]: 24 mL/min/kg
SMILES: Cc1nc2c(C#N)cccc2n1-c1ccc(C(=O)NC2CC2)s1
ED50 (Plasmodium berghei [1]): 13 mg/kg/day
ED90 (Plasmodium berghei [1]): 28 mg/kg/day
ED99 (Plasmodium berghei [1]): 62 mg/kg/day
Activity (Salmonella typhimurium [4]): Non-toxic
Activity (Salmonella typhimurium [16]): Non-toxic
Activity (Salmonella typhimurium [18]): Non-toxic
Activity (Salmonella typhimurium [19]): Non-toxic
ED50 (Plasmodium falciparum [28]): 13 mg/kg/day
ED90 (Plasmodium falciparum [28]): 27 mg/kg/day
ED99 (Plasmodium falciparum [28]): 60 mg/kg/day
Activity (Salmonella typhimurium [29]): Non-toxic
NOAEL at 168 h [30]: > 600 mg/kg
Activity (Salmonella typhimurium [37]): Non-toxic

CLhep predicted [7]: > 72 mL/min/kg
CLhep predicted [10]: 4 mL/min/kg
inhibition (INH) (Cytochrome P450 2D6; human, 10 min): Not Active
inhibition (INH) (Cytochrome P450 1A2; human, 10 min): Not Active
inhibition (INH) (Cytochrome P450 2C19; human, 0.75 h): Not Active
pIC50 [12]: 6.79
inhibition (Plasmodium berghei [15]): Active
inhibition (INH) (Cytochrome P450 2C9; human, 10 min): Not Active
pIC50 (Plasmodium falciparum [21]): 6.96
inhibition (Plasmodium vivax): Active
pIC50 (Plasmodium falciparum [32]): 7.31
inhibition (INH) (Cytochrome P450 3A4; human, 5 min): Not Active
SMILES: COc1cccc2c1nc(C)n2-c1ccc(C(=O)NC2CC2)s1
inhibition (INH) [38]: Not Active
